# Tests used:
# H4 [1] = assay: Tested for its reversal effect on growth of H4 cells at 133 + 50 ug/mL concentrations of L-aspargine and DL-threo-beta-fluoroaspartate; type: functional
# Procedure, shortened: (§1)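 Rat hepatoma H4 cells seeded at 1.4×10^4 per 35-mm dish in MEM+. On day 4, fresh MEM+ was added, with treatments including L-aspartate or L-asparagine. Exposure 66 h, then total cell protein per dish measured by Lowry. Results expressed as % of untreated control protein, mean of duplicate dishes.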
# H4 [2] = assay: Tested for its reversal effect on growth of H4 cells at 330 + 40 ug/mL concentrations of L-aspargine and DL-threo-beta-fluoroaspartate; type: functional
# Procedure, shortened: (§2)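 H4 hepatoma cells seeded at 8×10^3 per 35-mm dish in F 10+ medium. On day 4, the medium was renewed and treatments started, including L-aspartate or L-asparagine. Incubation 72 h, then Lowry total cell protein per dish. Results reported as % of untreated control, mean of duplicate dishes.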
# H4 [3] = assay: Tested for its reversal effect on growth of H4 cells at 133+5 ug/mL concentrations of L-aspargine and DL-threo-beta-fluoroaspartate; type: functional; procedure, shortened: as §1
# H4 [4] = assay: Tested for its reversal effect on growth of H4 cells at 330+5 ug/mL concentrations of L-aspargine and DL-threo-beta-fluoroaspartate; type: functional; procedure, shortened: as §2
# H4 (Rattus norvegicus) [5] = assay: Tested for its reversal effect on growth of H4 cells at 133 ug/mL concentrations of L-aspargine and DL-threo-beta-fluoroaspartate
# H4 (Rattus norvegicus) [6] = assay: Tested for its reversal effect on growth of H4 cells at 330 ug/mL concentrations of L-aspargine and DL-threo-beta-fluoroaspartate
# [7] = Distribution of radioactivity derived form [C14]-labeled compound taken up by 7800C1 cells; total uptake; type: ADME
# Procedure, shortened: (§3)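 7800C₁ cells in 100-mm dishes in MEM⁺; on day 4 medium renewed, and 6 h later ¹⁴C-labeled amino acid added to duplicate dishes for 12 h. Washed cells fractionated with 10% trichloroacetic acid (3 h, 0 °C) into acid-soluble material, then hot 5% acid (82 °C, 30 min) to release nucleic acid, leaving a protein pellet on glass-fiber filter. Scintillation counting; nmol/10⁶ cells, mean of duplicates.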
# [8] = Percent recovery form [C14]-labeled compound taken up by 7800C1 cells; type: ADME; conditions: rat; procedure, shortened: as §3
# GH4-C1 = assay: Compound was tested for its uptake by the GH4C1 cells; type: functional, Rattus norvegicus
# Procedure, shortened: (§4)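 Cells plated in 100-mm dishes in F 10⁺; on day 4 medium replaced with fresh F 10⁺, and 3 h later ¹⁴C-labeled amino acid added to duplicate dishes. 6 h incubation, then monolayer washed in cold 0.9% NaCl, cells scraped off, and radioactivity counted by liquid scintillation. Uptake expressed as nmol/10⁶ cells from cell counts on untreated dishes; mean of duplicates.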
# MH1C1 = assay: Compound was tested for its uptake by the MH1C1 cells; type: functional; procedure, shortened: as §4
# Jensen sarcoma = assay: Compound was tested for its uptake by the Jensen sarcoma cells; type: functional, Rattus norvegicus; procedure, shortened: as §4
# H4 (Rattus norvegicus) [9] = assay: Compound was tested for its uptake by the H4 cells
# [10] = tested on: 7800C1 (Rattus norvegicus); assay: Compound was tested for its uptake by the 7800C1 cells
smiles,measurement,setting,value
NC(=O)C(F)[C@H](N)C(=O)O.N[C@@H](CC(=O)O)C(=O)O (mixture of isomers; form 1),Cell protein in untreated control,H4 [1],68%
same,Cell protein in untreated control,H4 [2],93%
NC(C(=O)O)C(F)C(=O)O.N[C@@H](CC(=O)O)C(=O)O (mixture of isomers),Cell protein in untreated control,H4 [3],79%
same,Cell protein in untreated control,H4 [4],78%
NC(=O)C[C@H](N)C(=O)O [ASPARAGINE],Cell protein in untreated control,H4 (Rattus norvegicus) [5],103%
same,Cell protein in untreated control,H4 (Rattus norvegicus) [6],100%
N[C@@H](CC(=O)O)C(=O)O [ASPARTIC ACID],Activity,[7],21 nM (10e6*cells)-1
same,Recovery,[8],83%
same,Activity,GH4-C1,1.1 nM (10e6*cells)-1
same,Activity,MH1C1,0.5 nM (10e6*cells)-1
same,Activity,Jensen sarcoma,0.4 nM (10e6*cells)-1
same,Activity,H4 (Rattus norvegicus) [9],23.4 nM (10e6*cells)-1
same,Activity,[10],13.2 nM (10e6*cells)-1
same,Cell protein in untreated control,H4 (Rattus norvegicus) [5],115%
same,Cell protein in untreated control,H4 (Rattus norvegicus) [6],77%
